Data published in ChEMBL document CHEMBL1148762, “Lysosome and HER3 (ErbB3) selective anticancer agent kahalalide F: semisynthetic modifications and antifungal lead-exploration studies” (J Med Chem, 2007).
Calls of active or inactive are those of the source. The calls are words filed in the database; no cut-off is given here.

What was measured:
Fusarium proliferatum [1] = assay: Fungistatic activity against Fusarium proliferatum at 30 uM after 72 hrs by microtiter plate assay; assay type: functional, organism-based
Procedure, shortened: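 Conidia come from 7-day potato dextrose agar cultures, filtered and set photometrically (625 nm) to 3 × 10^5 conidia/mL. They are exposed to compound at 30 µM in 96-well microdilution broth at 24 ± 1 °C under a 12 h photoperiod. After 72 h, 20 µL per well is subcultured on drug-free potato dextrose agar at 28 °C for 3 days. No regrowth is scored fungicidal; regrowth is scored fungistatic.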

Fusarium solani [2] = assay: Fungicidal activity against Fusarium solani at 30 uM after 72 hrs by microtiter assay; assay type: functional, organism-based
Procedure, shortened: (§1)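 After 72 h of microtiter broth exposure at 30 µM, 20 µL from each well was plated onto compound-free potato dextrose agar and incubated 3 days at 28 °C. No regrowth was scored fungicidal; regrowth was scored fungistatic.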

Fusarium oxysporum [3] = assay: Fungicidal activity against Fusarium oxysporum at 30 uM after 72 hrs by microtiter plate assay; assay type: functional, organism-based; procedure, shortened: as §1
SK-OV-3 = assay: Cytotoxicity against human SK-OV3 cells; assay type: functional
Procedure, shortened: (§2)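 NCI Developmental Therapeutics Program cell panel. GI50 is the concentration that reduces growth of treated cells to half that of untreated controls. TGI is the concentration that completely halts growth.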

ACHN = assay: Cytotoxicity against human ACHN cells; assay type: functional; procedure, shortened: as §2
PC-3 = assay: Cytotoxicity against human PC3 cells; assay type: functional; procedure, shortened: as §2
DU-145 = assay: Cytotoxicity against human DU145 cells; assay type: functional; procedure, shortened: as §2
T47D = assay: Cytotoxicity against human T47D cells; assay type: functional; procedure, shortened: as §2
Hs-578T = assay: Cytotoxicity against human HS578T cells; assay type: functional; procedure, shortened: as §2
Fusarium proliferatum [4] = assay: Antimicrobial activity against Fusarium proliferatum at 0.3 uM after 72 hrs by microtiter assay; assay type: functional
Procedure, shortened: (§3)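 96-well microdilution broth assay with conidia (3 × 10^5 conidia/mL, harvested from 7-day PDA cultures and filtered) against F. oxysporum, F. proliferatum and F. solani at 0.3, 3 and 30 µM. Plates were held at 24 ± 1 °C under a 12 h photoperiod. Growth was read at 620 nm at 24, 48 and 72 h and reported as percent inhibition from mean absorbance with standard error.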

Fusarium proliferatum [5] = assay: Antimicrobial activity against Fusarium proliferatum at 3 uM after 48 hrs by microtiter assay; assay type: functional; procedure, shortened: as §3
Fusarium proliferatum [6] = assay: Antimicrobial activity against Fusarium proliferatum at 3 uM after 72 hrs by microtiter assay; assay type: functional; procedure, shortened: as §3
Fusarium proliferatum [7] = assay: Antimicrobial activity against Fusarium proliferatum at 0.3 uM after 48 hrs by microtiter assay; assay type: functional; procedure, shortened: as §3
[8] = tested on: Mycobacterium tuberculosis; assay: Antibacterial activity against Mycobacterium tuberculosis H37Rv at 16 ug/mL by micro plate alamar blue assay; assay type: functional
Procedure, shortened: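 M. tuberculosis H37Rv ATCC 27294 grown in BACTEC 12B medium; microplate Alamar blue assay (MABA). Primary screen at a single concentration of 16 µg/mL, read as percent inhibition.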

Fusarium oxysporum [9] = assay: Antimicrobial activity against Fusarium oxysporum at 0.3 uM after 48 hrs by microtiter assay; assay type: functional; procedure, shortened: as §3
Fusarium oxysporum [10] = assay: Antimicrobial activity against Fusarium oxysporum at 0.3 uM after 72 hrs by microtiter assay; assay type: functional; procedure, shortened: as §3
Fusarium solani [11] = assay: Antimicrobial activity against Fusarium solani at 0.3 uM after 48 hrs by microtiter assay; assay type: functional; procedure, shortened: as §3
Fusarium solani [12] = assay: Antimicrobial activity against Fusarium solani at 0.3 uM after 72 hrs by microtiter assay; assay type: functional; procedure, shortened: as §3
Fusarium oxysporum [13] = assay: Antimicrobial activity against Fusarium oxysporum at 3 uM after 48 hrs by microtiter assay; assay type: functional; procedure, shortened: as §3
Fusarium oxysporum [14] = assay: Antimicrobial activity against Fusarium oxysporum at 3 uM after 72 hrs by microtiter assay; assay type: functional; procedure, shortened: as §3
Fusarium solani [15] = assay: Antimicrobial activity against Fusarium solani at 3 uM after 48 hrs by microtiter assay; assay type: functional; procedure, shortened: as §3
Fusarium solani [16] = assay: Antimicrobial activity against Fusarium solani at 3 uM after 72 hrs by microtiter assay; assay type: functional; procedure, shortened: as §3
Fusarium oxysporum [17] = assay: Antimicrobial activity against Fusarium oxysporum at 30 uM after 48 hrs by microtiter assay; assay type: functional; procedure, shortened: as §3
Fusarium oxysporum [18] = assay: Antimicrobial activity against Fusarium oxysporum at 30 uM after 72 hrs by microtiter assay; assay type: functional; procedure, shortened: as §3
Fusarium solani [19] = assay: Antimicrobial activity against Fusarium solani at 30 uM after 48 hrs by microtiter assay; assay type: functional; procedure, shortened: as §3
Fusarium solani [20] = assay: Antimicrobial activity against Fusarium solani at 30 uM after 72 hrs by microtiter assay; assay type: functional; procedure, shortened: as §3
A549 = assay: Cytotoxicity against human A549 cells; assay type: functional; procedure, shortened: as §2
NCI-H322M = assay: Cytotoxicity against human NCI-H322M cells; assay type: functional; procedure, shortened: as §2
RPMI-8226 = assay: Cytotoxicity against human RPMI8226 cells; assay type: functional; procedure, shortened: as §2
COLO 205 = assay: Cytotoxicity against human COLO205 cells; assay type: functional; procedure, shortened: as §2
HCC 2998 = assay: Cytotoxicity against human HCC2998 cells; assay type: functional; procedure, shortened: as §2
HCT-15 = assay: Cytotoxicity against human HCT15 cells; assay type: functional; procedure, shortened: as §2
HT-29 = assay: Cytotoxicity against human HT29 cells; assay type: functional; procedure, shortened: as §2
KM12 = assay: Cytotoxicity against human KM12 cells; assay type: functional; procedure, shortened: as §2
SNB-75 = assay: Cytotoxicity against human SNB75 cells; assay type: functional; procedure, shortened: as §2
UACC-257 = assay: Cytotoxicity against human UACC257 cells; assay type: functional; procedure, shortened: as §2
Fusarium proliferatum [21] = assay: Antimicrobial activity against Fusarium proliferatum at 30 uM after 48 hrs by microtiter assay; assay type: functional; procedure, shortened: as §3
Fusarium proliferatum [22] = assay: Antimicrobial activity against Fusarium proliferatum at 30 uM after 72 hrs by microtiter assay; assay type: functional; procedure, shortened: as §3

In the case of `C/C=C1\NC(=O)[C@H](Cc2ccccc2)NC(=O)[C@@H](C(C)C)NC(=O)[C@@H]([C@@H](C)CC)NC(=O)[C@H](NC(=O)[C@H](NC(=O)[C@H](CCCNCc2cccs2)NC(=O)[C@H]2CCCN2C(=O)[C@@H](NC(=O)[C@H](NC(=O)[C@H](NC(=O)[C@@H](NC(=O)CCCC(C)C)C(C)C)[C@H](C)O)C(C)C)C(C)C)[C@@H](C)CC)[C@@H](C)OC(=O)[C@H](C(C)C)NC1=O`, the Activity (Fusarium proliferatum [1]) is reported as “Active”, the Activity (Fusarium solani [2]) is reported as “Active” and the Activity (Fusarium oxysporum [3]) is reported as “Active”.

`C/C=C1\NC(=O)[C@H](Cc2ccccc2)NC(=O)[C@@H](C(C)C)NC(=O)[C@@H]([C@@H](C)CC)NC(=O)[C@H](NC(=O)[C@H](NC(=O)[C@H](CCCNC(=O)c2cc3ccc(N(CC)CC)cc3oc2=O)NC(=O)[C@H]2CCCN2C(=O)[C@H](NC(=O)[C@@H](NC(=O)[C@@H](NC(=O)[C@H](NC(=O)CCCC(C)C)C(C)C)[C@@H](C)O)C(C)C)C(C)C)[C@@H](C)CC)[C@@H](C)OC(=O)[C@H](C(C)C)NC1=O` gave a GI50 (SK-OV-3) of 2550 nM, a TGI (SK-OV-3) of 20.2 µM and a GI50 (ACHN) of 26.4 µM. For the same molecule, the TGI (ACHN) was 69.8 µM, the GI50 (PC-3) was 3.7 µM and the TGI (PC-3) was 21.8 µM. For the same molecule, the GI50 (DU-145) was 330 nM, the TGI (DU-145) was 1830 nM and the GI50 (T47D) was 518 nM. It also gave a TGI (T47D) of 2830 nM, a GI50 (Hs-578T) of 3.03 µM and a TGI (Hs-578T) greater than 100 µM. The inhibition at 0.3 µM (Fusarium proliferatum [4]) was 0%, the inhibition at 3 µM (Fusarium proliferatum [5]) was 0% and the inhibition at 3 µM (Fusarium proliferatum [6]) was 0%. The inhibition at 0.3 µM (Fusarium proliferatum [7]) was 0%, the inhibition at 16 µg/mL [8] was 46% and the inhibition at 0.3 µM (Fusarium oxysporum [9]) was 0%. For the same molecule, the inhibition at 0.3 µM (Fusarium oxysporum [10]) was 0%, the inhibition at 0.3 µM (Fusarium solani [11]) was 0% and the inhibition at 0.3 µM (Fusarium solani [12]) was 0%. It also gave an inhibition at 3 µM (Fusarium oxysporum [13]) of 0%, an inhibition at 3 µM (Fusarium oxysporum [14]) of 0% and an inhibition at 3 µM (Fusarium solani [15]) of 0%. The inhibition at 3 µM (Fusarium solani [16]) was 0%, the inhibition at 30 µM (Fusarium oxysporum [17]) was 0% and the inhibition at 30 µM (Fusarium oxysporum [18]) was 0%. It also gave an inhibition at 30 µM (Fusarium solani [19]) of 0%, an inhibition at 30 µM (Fusarium solani [20]) of 0% and a GI50 (A549) of 13.7 µM. It also gave a TGI (A549) greater than 100 µM, a GI50 (NCI-H322M) of 165 nM and a TGI (NCI-H322M) of 490 nM. The GI50 (RPMI-8226) was 40.1 µM, the TGI (RPMI-8226) was greater than 100 µM and the GI50 (COLO 205) was 4.52 µM. It also gave a TGI (COLO 205) greater than 100 µM, a GI50 (HCC 2998) of 2270 nM and a TGI (HCC 2998) of 11.4 µM. The GI50 (HCT-15) was 964 nM, the TGI (HCT-15) was 17.7 µM and the GI50 (HT-29) was 2390 nM. The TGI (HT-29) was greater than 100 µM, the GI50 (KM12) was 413 nM and the TGI (KM12) was 3.07 µM. The GI50 (SNB-75) was 2110 nM, the TGI (SNB-75) was 6.87 µM and the GI50 (UACC-257) was greater than 100 µM. It also gave a TGI (UACC-257) greater than 100 µM, an inhibition at 30 µM (Fusarium proliferatum [21]) of 0% and an inhibition at 30 µM (Fusarium proliferatum [22]) of 0%.
